Data as given in ChEMBL document CHEMBL5705906 (Nat Commun, 2017).
Calls of active or inactive are those of the source. The rule behind the calls is not given here.

Columns and labels:
BaF3 = experiment: Inhibition of EGFR-C797S/T790M/L858R mutant expressed in mouse BaF3 cells assessed as inhibition of Akt phosphorylation at 10 to 1000 nM incubated for 6 hrs by Western blotting analysis; assay type: cell-based; details: dose 10-1000 nM
In short: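 Ba/F3 cells expressing EGFR-L858R-series mutants treated with inhibitors for 6 h. SDS lysates quantified by BCA, run on SDS-PAGE and blotted to PVDF. Probed for phospho-EGFR (Tyr1068), total EGFR and downstream phospho-proteins.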

PC-9 = experiment: Anti-tumor activity against human PC-9 cells expressing EGFR-C797S/T790M/del19 mutant xenografted in Balb-c nu/nu mouse assessed as prolonged survival at 75 mg/kg, po administered for 60 days and measured twice weekly in presence of panitumumab; assay type: functional, organism-based; details: time 60.0 day
In short: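 PC9 EGFR-C797S/T790M/del19 xenografts in Balb-c nu/nu mice, randomized at ~200 mm³. […] Tumour volume 0.5×length×width² measured twice weekly. Survival by Kaplan-Meier. N = 6. Mann-Whitney U test at days 16 and 23.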

[1] = system: Epidermal growth factor receptor (Homo sapiens), P00533 [UNDEFINED MUTATION]; details: PC-9, dose 10-1000 nM
Chain of Epidermal growth factor receptor (Homo sapiens), P00533 [UNDEFINED MUTATION] (P00533 whole entry, looked up, change not shown): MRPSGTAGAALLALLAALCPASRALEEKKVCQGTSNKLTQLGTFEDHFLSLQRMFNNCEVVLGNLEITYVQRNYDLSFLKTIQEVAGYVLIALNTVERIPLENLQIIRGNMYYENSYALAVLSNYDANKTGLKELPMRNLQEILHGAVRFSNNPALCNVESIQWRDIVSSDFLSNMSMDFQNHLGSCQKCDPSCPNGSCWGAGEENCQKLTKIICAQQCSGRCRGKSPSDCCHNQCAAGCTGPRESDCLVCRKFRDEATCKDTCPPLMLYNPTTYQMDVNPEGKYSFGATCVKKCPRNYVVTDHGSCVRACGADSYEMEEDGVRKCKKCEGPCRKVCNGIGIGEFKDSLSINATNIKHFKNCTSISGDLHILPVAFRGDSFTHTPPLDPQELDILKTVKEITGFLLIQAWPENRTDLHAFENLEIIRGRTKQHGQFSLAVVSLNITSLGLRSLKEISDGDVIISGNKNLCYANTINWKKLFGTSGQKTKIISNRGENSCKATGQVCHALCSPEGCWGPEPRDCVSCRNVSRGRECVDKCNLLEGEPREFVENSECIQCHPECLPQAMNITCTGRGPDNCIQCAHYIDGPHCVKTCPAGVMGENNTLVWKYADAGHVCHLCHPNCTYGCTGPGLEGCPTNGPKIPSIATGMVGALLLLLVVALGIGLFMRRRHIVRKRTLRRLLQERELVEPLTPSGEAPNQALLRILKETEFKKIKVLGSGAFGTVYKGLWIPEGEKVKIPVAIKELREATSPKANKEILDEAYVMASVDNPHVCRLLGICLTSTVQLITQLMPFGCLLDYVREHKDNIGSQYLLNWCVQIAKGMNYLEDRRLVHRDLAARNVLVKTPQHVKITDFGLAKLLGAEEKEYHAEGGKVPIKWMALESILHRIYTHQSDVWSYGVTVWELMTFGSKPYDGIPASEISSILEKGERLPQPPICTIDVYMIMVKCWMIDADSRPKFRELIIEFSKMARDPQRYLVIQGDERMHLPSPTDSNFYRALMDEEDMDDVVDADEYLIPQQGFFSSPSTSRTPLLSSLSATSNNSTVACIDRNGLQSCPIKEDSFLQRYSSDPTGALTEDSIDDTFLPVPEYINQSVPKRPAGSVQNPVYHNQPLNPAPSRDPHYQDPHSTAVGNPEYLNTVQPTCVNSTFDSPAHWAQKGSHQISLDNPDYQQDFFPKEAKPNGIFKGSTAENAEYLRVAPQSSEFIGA

inhibition [1]: Active
Structure (SMILES): COc1cc(N2CCC(N3CCN(C)CC3)CC2)ccc1Nc1ncc(Cl)c(Nc2ccccc2P(C)(C)=O)n1 [BRIGATINIB]
inhibition (BaF3): Active
Activity (PC-9): Active
